≈ marks a conversion by molar mass, not a printed value.
What was measured:
Format in all cases: functional
[1] = test system: Bacillus subtilis; assay: Growth inhibition of Bacillus subtilis NCIM 2079 at 3 ug/ml measured after 12 hrs relative to control; details: NCIM 2079, 12 h, read-out: GI
In short: (§1)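 Bacteria grown in LB at 37 °C and 180 rpm to OD 1. Compounds added to wells, then 0.1% inoculum of 1 OD culture (620 nm). Growth read as OD at 620 nm after 8 h for gram-negative and after 12 h for gram-positive strains.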

[2] = test system: Staphylococcus aureus; assay: Growth inhibition of Staphylococcus aureus NCIM 2010 at 30 ug/ml measured after 12 hrs relative to control; details: NCIM 2010, 12 h, read-out: GI; in short: as §1
[3] = Antifungal activity against Cryptococcus neoformans NCIM 576 by standard agar method
In short: (§2)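 MICs determined by standard agar method; DMSO as solvent control.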

[4] = test system: Aspergillus flavus; assay: Antifungal activity against Aspergillus flavus NCIM 539 by standard agar method; in short: as §2
[5] = test system: Mycobacterium tuberculosis; assay: Growth inhibition of Mycobacterium tuberculosis H37Ra ATCC 25177 at dormant stage measured after 12 days by XTT dye based two fold dilution method; details: H37Ra ATCC 25177, 288 h
In short: (§3)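 MTB H37Ra was grown in Dubos medium, then exposed in Mycobacterium pheli minimal medium (pH 6.6) to compounds dissolved in DMSO. The assay ended on day 8 (active) or day 12 (dormant). Viable cells were measured by XTT reduction menadione assay at 470 nm, blank-corrected, relative to vehicle control. Triplicates were expressed as mean ± SD. MIC came from dose-response curves.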

[6] = test system: Mycobacterium tuberculosis; assay: Growth inhibition of Mycobacterium bovis BCG ATCC 35743 at dormant stage at 3 ug/ml measured after 12 days by nitrate reductase dye based two fold dilution method relative to control; details: BCG str. ATCC 35743, 288 h, read-out: GI
In short: (§4)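 M. bovis BCG was grown in Dubos medium and assayed in Mycobacterium pheli minimal medium (pH 6.6), with compounds from DMSO stocks. Incubation lasted 8 days for active and 12 days for dormant cultures. Viability was read by nitrate reductase at 540 nm against cell-free blanks, with vehicle set as 100% growth. Primary screen was at 30, 10 and 3 µg/ml, in triplicate, mean ± SD. MIC was taken from dose-response curves.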

[7] = test system: Escherichia coli; assay: Antibacterial activity against Escherichia coli NCIM 2688 measured after 8 hrs; details: NCIM 2688, 8 h; in short: as §1
[8] = test system: Mycobacterium tuberculosis; assay: Growth inhibition of Mycobacterium bovis BCG ATCC 35743 at dormant stage at 10 ug/ml measured after 12 days by nitrate reductase dye based two fold dilution method relative to control; details: BCG str. ATCC 35743, 288 h, read-out: GI; in short: as §4
[9] = test system: Candida albicans; assay: Antifungal activity against Candida albicans NCIM 3471 by standard agar method; in short: as §2
[10] = test system: Bacillus subtilis; assay: Growth inhibition of Bacillus subtilis NCIM 2079 at 30 ug/ml measured after 12 hrs relative to control; details: NCIM 2079, 12 h, read-out: GI; in short: as §1
[11] = test system: Staphylococcus aureus; assay: Growth inhibition of Staphylococcus aureus NCIM 2010 at 3 ug/ml measured after 12 hrs relative to control; details: NCIM 2010, 12 h, read-out: GI; in short: as §1
[12] = test system: Pseudomonas fluorescens; assay: Growth inhibition of Pseudomonas fluorescens NCIM 2036 at 10 ug/ml measured after 8 hrs relative to control; details: NCIM 2036, 8 h, read-out: GI; in short: as §1
[13] = test system: Staphylococcus aureus; assay: Growth inhibition of Staphylococcus aureus NCIM 2010 at 10 ug/ml measured after 12 hrs relative to control; details: NCIM 2010, 12 h, read-out: GI; in short: as §1
[14] = test system: Mycobacterium tuberculosis; assay: Growth inhibition of Mycobacterium tuberculosis H37Ra ATCC 25177 at active stage measured after 8 days by XTT dye based two fold dilution method; details: H37Ra ATCC 25177, 192 h; in short: as §3
[15] = test system: Bacillus subtilis; assay: Growth inhibition of Bacillus subtilis NCIM 2079 at 10 ug/ml measured after 12 hrs relative to control; details: NCIM 2079, 12 h, read-out: GI; in short: as §1
[16] = test system: Mycobacterium tuberculosis; assay: Growth inhibition of Mycobacterium bovis BCG ATCC 35743 at dormant stage at 30 ug/ml measured after 12 days by nitrate reductase dye based two fold dilution method relative to control; details: BCG str. ATCC 35743, 288 h, read-out: GI; in short: as §4
[17] = Antifungal activity against Fusarium oxysporum NCIM 1332 by standard agar method; in short: as §2
[18] = test system: Pseudomonas fluorescens; assay: Growth inhibition of Pseudomonas fluorescens NCIM 2036 at 30 ug/ml measured after 8 hrs relative to control; details: NCIM 2036, 8 h, read-out: GI; in short: as §1
[19] = test system: Escherichia coli; assay: Growth inhibition of Escherichia coli NCIM 2688 at 10 ug/ml measured after 8 hrs relative to control; details: NCIM 2688, 8 h, read-out: GI; in short: as §1
[20] = test system: Staphylococcus aureus; assay: Antibacterial activity against of Staphylococcus aureus NCIM 2010 measured after 12 hrs; details: NCIM 2010, 12 h; in short: as §1
[21] = test system: Pseudomonas fluorescens; assay: Antibacterial activity against Pseudomonas fluorescens NCIM 2036 measured after 8 hrs; details: NCIM 2036, 8 h; in short: as §1
[22] = test system: Escherichia coli; assay: Growth inhibition of Escherichia coli NCIM 2688 at 3 ug/ml measured after 8 hrs relative to control; details: NCIM 2688, 8 h, read-out: GI; in short: as §1
[23] = test system: Escherichia coli; assay: Growth inhibition of Escherichia coli NCIM 2688 at 30 ug/ml measured after 8 hrs relative to control; details: NCIM 2688, 8 h, read-out: GI; in short: as §1
[24] = test system: Mycobacterium tuberculosis; assay: Growth inhibition of Mycobacterium bovis BCG ATCC 35743 at dormant stage measured after 12 days by nitrate reductase dye based two fold dilution method; details: BCG str. ATCC 35743, 288 h; in short: as §4
[25] = test system: Mycobacterium tuberculosis; assay: Growth inhibition of Mycobacterium bovis BCG ATCC 35743 at active stage measured after 8 days by nitrate reductase dye based two fold dilution method; details: BCG str. ATCC 35743, 192 h; in short: as §4
[26] = test system: Pseudomonas fluorescens; assay: Growth inhibition of Pseudomonas fluorescens NCIM 2036 at 3 ug/ml measured after 8 hrs relative to control; details: NCIM 2036, 8 h, read-out: GI; in short: as §1
[27] = test system: Bacillus subtilis; assay: Antibacterial activity against Bacillus subtilis NCIM 2079 measured after 12 hrs; details: NCIM 2079, 12 h; in short: as §1
[28] = test system: Aspergillus niger; assay: Antifungal activity against Aspergillus niger NCIM 1196 by standard agar method; in short: as §2

| Structure (SMILES) | inhibition of growth at 3 µg/mL [1] | inhibition of growth at 30 µg/mL [2] | MIC [3] | MIC [4] | IC50 [5] | IC90 [5] | inhibition of growth at 3 µg/mL [6] | MIC [7] | inhibition of growth at 10 µg/mL [8] | MIC [9] | inhibition of growth at 30 µg/mL [10] | inhibition of growth at 3 µg/mL [11] | inhibition of growth at 10 µg/mL [12] | inhibition of growth at 10 µg/mL [13] | IC50 [14] | IC90 [14] | inhibition of growth at 10 µg/mL [15] | inhibition of growth at 30 µg/mL [16] | MIC [17] | inhibition of growth at 30 µg/mL [18] | also measured |
| --- | --- | --- | --- | --- | --- | --- | --- | --- | --- | --- | --- | --- | --- | --- | --- | --- | --- | --- | --- | --- | --- |
| Cc1ccc2nc(Cl)c(/C=C3\SC(=S)NC3=O)cc2c1 | -8.73% | -44% | 150 µg/mL (≈ 468 µM) | 125 µg/mL (≈ 390 µM) | > 30 µg/mL | > 30 µg/mL | -19.3% | > 30 µg/mL | -18.4% | 175 µg/mL (≈ 545 µM) | -16.6% | -49.2% | 17.5% | -30.8% | > 30 µg/mL | > 30 µg/mL | -3.58% | -24.3% | 100 µg/mL (≈ 312 µM) | 18.4% | inhibition of growth at 10 µg/mL [19]: -6.34%; MIC [20]: > 30 µg/mL; MIC [21]: > 30 µg/mL; inhibition of growth at 3 µg/mL [22]: -7.51%; inhibition of growth at 30 µg/mL [23]: -7.51%; IC50 [24]: > 30 µg/mL; IC90 [24]: > 30 µg/mL; IC50 [25]: > 30 µg/mL; IC90 [25]: > 30 µg/mL; inhibition of growth at 3 µg/mL [26]: 23.9%; MIC [27]: > 30 µg/mL; MIC [28]: 125 µg/mL (≈ 390 µM) |
| Cc1ccc2cc(/C=C3\SC(=S)NC3=O)c(Cl)nc2c1 | -2.83% | 6.45% | 50 µg/mL (≈ 156 µM) | 50 µg/mL (≈ 156 µM) | > 30 µg/mL | > 30 µg/mL | 11.4% | > 30 µg/mL | 15% | 100 µg/mL (≈ 312 µM) | -9.15% | -13.7% | 27.1% | -4.88% | > 30 µg/mL | > 30 µg/mL | -4.08% | 11.4% | 100 µg/mL (≈ 312 µM) | 12.2% | inhibition of growth at 10 µg/mL [19]: 11.3%; MIC [20]: > 30 µg/mL; MIC [21]: > 30 µg/mL; inhibition of growth at 3 µg/mL [22]: 13.8%; inhibition of growth at 30 µg/mL [23]: 12.9%; IC50 [24]: > 30 µg/mL; IC90 [24]: > 30 µg/mL; IC50 [25]: > 30 µg/mL; IC90 [25]: > 30 µg/mL; inhibition of growth at 3 µg/mL [26]: -8.82%; MIC [27]: > 30 µg/mL; MIC [28]: 75 µg/mL (≈ 234 µM) |
| Cc1ccc2cc(/C=C3\SC(=S)N(CC(=O)O)C3=O)c(Cl)nc2c1 | 2.07% | -16% | 150 µg/mL (≈ 396 µM) | 100 µg/mL (≈ 264 µM) | > 30 µg/mL | > 30 µg/mL | 22.7% | > 30 µg/mL | 22.4% | 125 µg/mL (≈ 330 µM) | 2.96% | -13.1% | -10.7% | -23.6% | > 30 µg/mL | > 30 µg/mL | -1.27% | 11.4% | 125 µg/mL (≈ 330 µM) | -8.32% | inhibition of growth at 10 µg/mL [19]: 2.04%; MIC [20]: > 30 µg/mL; MIC [21]: > 30 µg/mL; inhibition of growth at 3 µg/mL [22]: 1.9%; inhibition of growth at 30 µg/mL [23]: -12.5%; IC50 [24]: > 30 µg/mL; IC90 [24]: > 30 µg/mL; IC50 [25]: > 30 µg/mL; IC90 [25]: > 30 µg/mL; inhibition of growth at 3 µg/mL [26]: -11.5%; MIC [27]: > 30 µg/mL; MIC [28]: 75 µg/mL (≈ 198 µM) |

Source: ChEMBL document CHEMBL3877264, “Quinolidene-rhodanine conjugates: Facile synthesis and biological evaluation” (Eur J Med Chem, 2017)
